What was measured:
NCI-H460 = experiment: Antiproliferative activity against human NCI-H460 cells assessed as cell growth at 100 uM after 48 hrs by alamar blue assay; type: functional; conditions: NCI-H460, 48 h, read-out: Activity
In short: (§1)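 DTP three cell line one-dose prescreen: MCF7 (breast), NCI-H460 (lung), SF-268 (CNS). Cells inoculated and preincubated in microtiter plate, then single concentration of test agent added, 48 h incubation. Alamar blue endpoint. Growth expressed as percent of untreated control cells.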

MCF7 = experiment: Antiproliferative activity against human MCF7 cells assessed as cell growth at 100 uM after 48 hrs by alamar blue assay; type: functional; conditions: MCF7, 48 h, read-out: Activity; in short: as §1
SF-268 = experiment: Antiproliferative activity against human SF268 cells assessed as cell growth at 100 uM after 48 hrs by alamar blue assay; type: functional; conditions: SF-268, 48 h, read-out: Activity; in short: as §1
[1] = Antiproliferative activity against MRP1-expressing human DLKP cells assessed as cell proliferation at 10 uM after 5 days by acid phosphatase assay; type: functional; conditions: 120 h, read-out: Activity
In short: (§2)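 Cell lines DLKP, DLKP-A and HT-144, seeded at 1 × 10³ cells/well (DLKP and DLKP-A) or 3 × 10³ cells/well (HT-144, higher density needed for cell-contact-dependent growth). 5 day drug exposure. Compounds tested alone and in combination with the P-gp/MRP1 substrate epirubicin. Read-out is cell proliferation (%) relative to untreated control.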

[2] = Solubility of the compound in cell media; conditions: cell culture media
[3] = Antiproliferative activity against MRP1-expressing human DLKP cells after 5 days by acid phosphatase assay; type: functional, cell-based; conditions: 120 h; in short: as §2
[4] = Solubility in DMSO-containing medium; type: physicochemical
In short: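 Compounds were solubilised in a minimum amount of DMSO, then solubility was tested in culture media. A minimum concentration of 0.5 mg/ml in media was required before biological evaluation.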

[5] = Antiproliferative activity against P-gp expressing human DLKP-A cells assessed as cell proliferation at 10 uM after 5 days by acid phosphatase assay; type: functional; conditions: for growth at 10 µM: Homo sapiens, DLKP-A, 120 h, read-out: Activity; in short: as §2
[6] = Antiproliferative activity against P-gp expressing human DLKP-A cells after 5 days by acid phosphatase assay; type: functional, cell-based; conditions: 120 h; in short: as §2
HT-144 [7] = experiment: Antiproliferative activity against human HT144 cells after 5 days by acid phosphatase assay; type: functional, cell-based; conditions: HT-144, 120 h; in short: as §2
HT-144 [8] = experiment: Antiproliferative activity against human HT144 cells assessed as cell proliferation at 20 uM after 5 days by acid phosphatase assay; type: functional; conditions: HT-144, 120 h, read-out: Activity; in short: as §2
[9] = Antiproliferative activity against P-gp expressing human DLKP-A cells assessed as cell proliferation at 5 uM after 5 days by acid phosphatase assay; type: functional; conditions: 120 h, read-out: Activity; in short: as §2
[10] = Antiproliferative activity against MRP1-expressing human DLKP cells assessed as cell proliferation at 5 uM after 5 days by acid phosphatase assay; type: functional; conditions: 120 h, read-out: Activity; in short: as §2
[11] = Aqueous solubility of the compound; type: physicochemical; conditions: buffer
RXF 393 = experiment: Anticancer activity against human RXF393 cells; type: functional, cell-based
In short: (§3)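 NCI 60 human tumour cell line panel; GI50, IC50, LC50 and TGI values calculated for each cell line.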

HT-29 = experiment: Anticancer activity against human HT-29 cells; type: functional, cell-based; in short: as §3
DU-145 = experiment: Anticancer activity against human DU145 cells; type: functional, cell-based; in short: as §3
SK-MEL-28 = experiment: Anticancer activity against human SK-MEL-28 cells; type: functional, cell-based; in short: as §3
EKVX = experiment: Anticancer activity against human EKVX cells; type: functional, cell-based; in short: as §3
SK-OV-3 = experiment: Anticancer activity against human SKOV3 cells; type: functional, cell-based; in short: as §3
SNB-75 = experiment: Anticancer activity against human SNB75 cells; type: functional, cell-based; in short: as §3
T47D = experiment: Anticancer activity against human T47D cells; type: functional, cell-based; in short: as §3
HL-60(TB) = experiment: Anticancer activity against human HL-60(TB) cells; type: functional, cell-based
In short: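 Tested in the DTP 60 human tumour cell line panel, which covers leukaemia, lung, colon, CNS, melanoma, ovarian, renal, prostate and breast lines. GI50, IC50, LC50 and TGI were calculated for each cell line.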

HT-144 [12] = experiment: Antiproliferative activity against human HT144 cells assessed as cell proliferation at 0.005 uM after 5 days by acid phosphatase assay; type: functional; conditions: HT-144, 120 h, read-out: Activity; in short: as §2
[13] = Antiproliferative activity against MRP1-expressing human DLKP cells assessed as cell proliferation at 0.01 uM after 5 days by acid phosphatase assay; type: functional; conditions: 120 h, read-out: Activity; in short: as §2
[14] = Antiproliferative activity against P-gp expressing human DLKP-A cells assessed as cell proliferation at 1.5 uM after 5 days by acid phosphatase assay; type: functional; conditions: 120 h, read-out: Activity; in short: as §2

Compound `COc1ccc(/C=C/c2cc(F)cc(F)c2)cc1` has a growth at 100 µM (NCI-H460) of 105%, a growth at 100 µM (MCF7) of 84% and a growth at 100 µM (SF-268) of 111%.
In the case of `COc1cc(/C=C/c2ccc(F)cc2)cc(OC)c1`, the growth at 100 µM (NCI-H460) is reported as 60%, the growth at 100 µM (MCF7) is reported as 67% and the growth at 100 µM (SF-268) is reported as 105%.
With `Fc1ccc(/C=C/c2cc(F)cc(F)c2)cc1` the growth at 100 µM (NCI-H460) was 101%, the growth at 100 µM (MCF7) was 82% and the growth at 100 µM (SF-268) was 111%.
With `CC(=O)Nc1ccc(/C=C/c2cc(F)cc(F)c2)cc1` the growth at 10 µM [1] was 75%, the solubility [2] was “Soluble” and the IC50 [3] was 39 µM. For the same compound, the solubility [4] was “Soluble” and the growth at 10 µM [5] was 78%.
For `CC(=O)Nc1cc(/C=C/c2ccc(F)cc2)cc(NC(C)=O)c1`, the IC50 [6] was greater than 50 µM, the growth at 10 µM [1] was 94% and the solubility [2] was “Soluble”. For the same compound, the IC50 [3] was 50 µM, the solubility [4] was “Soluble” and the growth at 10 µM [5] was 96%.
For `Nc1cc(N)cc(/C=C/c2ccc(F)cc2)c1`, the IC50 [6] was greater than 50 µM, the growth at 10 µM [1] was 87% and the solubility [2] was “Soluble”. The IC50 [3] was greater than 50 µM, the solubility [4] was “Soluble” and the growth at 10 µM [5] was 98%.
`CC(=O)Oc1cc(/C=C/c2ccc(F)cc2)cc(OC(C)=O)c1` gave an IC50 [6] of 19 µM, an IC50 (HT-144 [7]) of 56 µM and a growth at 20 µM (HT-144 [8]) of 100%. For the same compound, the solubility [2] was “Soluble”, the growth at 5 µM [9] was 89% and the IC50 [3] was 25 µM. For the same compound, the growth at 5 µM [10] was 100% and the solubility [4] was “Soluble”.
With `NCC(=O)Nc1ccc(/C=C/c2cc(F)cc(F)c2)cc1.O=C(O)C(F)(F)F` the solubility [11] was “Soluble” and the solubility [4] was “Soluble”.
In the case of `O=C(Nc1cc(/C=C/c2ccc(F)cc2)cc(NC(=O)C(F)(F)F)c1)C(F)(F)F`, the IC50 [6] is reported as 20 µM, the growth at 10 µM [1] is reported as 95% and the solubility [2] is reported as “Soluble”. For the same compound, the IC50 [3] was 28 µM, the solubility [4] was “Soluble” and the growth at 10 µM [5] was 84%.
For `Oc1ccc(/C=C/c2cc(F)cc(F)c2)cc1`, the IC50 [6] was 14 µM, the IC50 (HT-144 [7]) was 59 µM and the growth at 20 µM (HT-144 [8]) was 105%. The solubility [2] was “Soluble”, the growth at 5 µM [9] was 85% and the IC50 [3] was 6 µM. For the same compound, the growth at 5 µM [10] was 74% and the solubility [4] was “Soluble”.
`CC(=O)Oc1cc(O)cc(/C=C/c2ccc(F)cc2)c1` gave an IC50 [6] of 21 µM, an IC50 (HT-144 [7]) of 54 µM and a growth at 20 µM (HT-144 [8]) of 110%. For the same compound, the solubility [2] was “Soluble”, the growth at 5 µM [9] was 90% and the IC50 [3] was 21 µM. For the same compound, the growth at 5 µM [10] was 98% and the solubility [4] was “Soluble”.
Work on `CC(=O)Oc1ccc(/C=C/c2cc(F)cc(F)c2)cc1` yielded an IC50 [6] of 10 µM, a GI50 (RXF 393) of 202 µM and an IC50 (RXF 393) of 75.9 µM. It also gave a GI50 (HT-29) of 80.6 µM, an IC50 (HT-29) of 73.7 µM and a GI50 (DU-145) of 128 µM. The IC50 (DU-145) was 100 µM, the growth at 100 µM (NCI-H460) was 7% and the IC50 (HT-144 [7]) was 36 µM. For the same compound, the growth at 20 µM (HT-144 [8]) was 85%, the GI50 (SK-MEL-28) was 83.1 µM and the IC50 (SK-MEL-28) was 70.1 µM. The solubility [2] was “Soluble”, the GI50 (EKVX) was 117 µM and the IC50 (EKVX) was 78.7 µM. The growth at 5 µM [9] was 50%, the GI50 (SK-OV-3) was 96.5 µM and the IC50 (SK-OV-3) was 83.1 µM. For the same compound, the growth at 100 µM (MCF7) was 22%, the growth at 100 µM (SF-268) was 1% and the IC50 [3] was 7 µM. The GI50 (SNB-75) was 90.9 µM, the IC50 (SNB-75) was 60.3 µM and the GI50 (T47D) was 128 µM. It also gave an IC50 (T47D) of 79.8 µM, a GI50 (HL-60(TB)) of 117 µM and an IC50 (HL-60(TB)) of 54.6 µM. For the same compound, the growth at 5 µM [10] was 52% and the solubility [4] was “Soluble”.
`COc1cccc2c1C(=O)c1c(O)c3c(c(O)c1C2=O)C[C@@](O)(C(=O)CO)C[C@@H]3O[C@H]1C[C@H](N)[C@@H](O)[C@H](C)O1` [EPIRUBICIN] showed a growth at 0.005 µM (HT-144 [12]) of 91%, a growth at 0.01 µM [13] of 64% and a growth at 1.5 µM [14] of 66%.
For `Oc1ccc(/C=C/c2cc(O)cc(O)c2)cc1` [RESVERATROL], the IC50 [6] was 15 µM, the IC50 (HT-144 [7]) was 40 µM and the growth at 20 µM (HT-144 [8]) was 100%. The growth at 10 µM [1] was 38%, the IC50 [3] was 10 µM and the Activity [5] was 66%. It also gave a growth at 10 µM [5] of 67%.
